Results: the array DNA melting data of Ke et al. (doi:10.1101/2024.01.08.574731)

Columns and labels:
[1] = folding enthalpy; higher = less favourable; fluorescence melt of hairpins on a sequencing array, two-state fit; conditions: sodium 0.088 M
In short: (§1)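 With Cy3 and quencher oligos annealed, library hairpins on a sequenced MiSeq flow cell were imaged for Cy3 fluorescence in 50 mM Na-HEPES pH 8.0, 25 mM NaCl, in 2.5 °C steps up to 60 °C. Melting temperature and folding enthalpy were derived from bootstrapped two-state fits of signals normalised to pre-quench Cy3 and to control constructs. Four replicates were combined by inverse variance, with fitted temperatures raised by 9.35 °C to match UV melts.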

[2] = melting temperature; fluorescence melt of hairpins on a sequencing array, two-state fit, raised by 9.35 °C to match UV melts; conditions: sodium 0.088 M
In short: as §1

GTAAGGCGAAAGCCGTAC (((.(((....))).)))
folding enthalpy [1]: -59.6 kJ/mol
Tm [2]: 53 °C

GATCGTACGTACGATC ((((((....))))))
folding enthalpy [1]: -151 kJ/mol
Tm [2]: 57.9 °C

GGCGTCGAAAGACGGGCC ((((((....)))..)))
folding enthalpy [1]: -53.1 kJ/mol
Tm [2]: 52 °C

GTGTAGGCGAAAGCCCAC (((..(((....))))))
folding enthalpy [1]: -72.7 kJ/mol
Tm [2]: 44.5 °C

GATCTAGACCTAGATC ((((((....))))))
folding enthalpy [1]: -137 kJ/mol
Tm [2]: 47.2 °C

GGCGACGAAAGTCCCGCC ((((((....)))..)))
folding enthalpy [1]: -81.5 kJ/mol
Tm [2]: 54.8 °C

GGCTATACGAAAGTAGCC (((..(((....))))))
folding enthalpy [1]: -136 kJ/mol
Tm [2]: 48.7 °C

CGAACGGAAACGTGATCG ((((((....)))..)))
folding enthalpy [1]: -82.2 kJ/mol
Tm [2]: 28.6 °C

GTTAGTGGAAACACTAGC (.(((((....))))).)
folding enthalpy [1]: -88.2 kJ/mol
Tm [2]: 40 °C

GGGTTCGAAAGAAACCCC ((((((....)))..)))
folding enthalpy [1]: -77.5 kJ/mol
Tm [2]: 52.5 °C

GCTTGCGGAAACGTGAGC (((..((....))..)))
folding enthalpy [1]: -132 kJ/mol
Tm [2]: 46.5 °C

GTACCCGAAAGGGATTAC ((((((....)))..)))
folding enthalpy [1]: -38.8 kJ/mol
Tm [2]: 25.7 °C

GTAAGACGAAAGTCGTAC (((.(((....))).)))
folding enthalpy [1]: -74.3 kJ/mol
Tm [2]: 50.4 °C

GAGAAGGGAAACCTTCCC (.(((((....))))).)
folding enthalpy [1]: -66.7 kJ/mol
Tm [2]: 34.6 °C

GCTCTCGAAAGAGTAGC ((((((....))).)))
folding enthalpy [1]: -116 kJ/mol
Tm [2]: 47.2 °C

GCACCGCGAAAGCGTTGC (((.(((....))).)))
folding enthalpy [1]: -178 kJ/mol
Tm [2]: 56.3 °C

GATCTCCACAGAGATC ((((((....))))))
folding enthalpy [1]: -135 kJ/mol
Tm [2]: 55.7 °C

GATCCTATAGAGGATC ((((((....))))))
folding enthalpy [1]: -121 kJ/mol
Tm [2]: 50.4 °C

GTGGTCACGAAAGTGCAC (((..(((....))))))
folding enthalpy [1]: -67.2 kJ/mol
Tm [2]: 39.9 °C

GAGACCGCGAAAGCGCTC (((..(((....))))))
folding enthalpy [1]: -32 kJ/mol
Tm [2]: 26.6 °C

GATCCTAGTCAGGATC ((((((....))))))
folding enthalpy [1]: -192 kJ/mol
Tm [2]: 51.6 °C

GATCAGATTGCTGATC ((((((....))))))
folding enthalpy [1]: -165 kJ/mol
Tm [2]: 49.5 °C

GCCATAGGAAACTACGGC (((.(((....))).)))
folding enthalpy [1]: -125 kJ/mol
Tm [2]: 40.6 °C

GGTGCAGGAAACCGCACC (((((.(....).)))))
folding enthalpy [1]: -189 kJ/mol
Tm [2]: 57 °C

GATCCTACCGAGGATC ((((((....))))))
folding enthalpy [1]: -164 kJ/mol
Tm [2]: 51.2 °C

GCGTAAAAACGC ((((....))))
folding enthalpy [1]: -83.3 kJ/mol
Tm [2]: 46.4 °C

GATCAGCATACTGATC ((((((....))))))
folding enthalpy [1]: -161 kJ/mol
Tm [2]: 51.4 °C

GCCTACGAAAGTAGGGGC ((((((....)))..)))
folding enthalpy [1]: -60.5 kJ/mol
Tm [2]: 61.3 °C

GCGCCCGAAAGGGCCCGC ((((((....)))..)))
folding enthalpy [1]: -41.5 kJ/mol
Tm [2]: 44.7 °C

GCTGCCGAAAGGCTGAGC ((((((....)))..)))
folding enthalpy [1]: -67.9 kJ/mol
Tm [2]: 50.1 °C

GATCGCAAGCGCGATC ((((((....))))))
folding enthalpy [1]: -130 kJ/mol
Tm [2]: 67.8 °C

GATCAGGGAGCTGATC ((((((....))))))
folding enthalpy [1]: -147 kJ/mol
Tm [2]: 52.4 °C

GATCAGCTTACTGATC ((((((....))))))
folding enthalpy [1]: -142 kJ/mol
Tm [2]: 51.3 °C

GACACCGGAAACGACGTC (((..((....))..)))
folding enthalpy [1]: -91.8 kJ/mol
Tm [2]: 29.4 °C

GATCCACCTGTGGATC ((((((....))))))
folding enthalpy [1]: -176 kJ/mol
Tm [2]: 63.8 °C

GAACAGCCGAAAGGCTTC (((..(((....))))))
folding enthalpy [1]: -22.9 kJ/mol
Tm [2]: 24.5 °C

GACTGAGGAAACTTAGTC ((((.((....)).))))
folding enthalpy [1]: -110 kJ/mol
Tm [2]: 39.4 °C

GTGAGCGAAAGCTGGCAC ((((((....)))..)))
folding enthalpy [1]: -37.7 kJ/mol
Tm [2]: 43 °C

GGTGTTGGAAACGATACC (((.(.(....).).)))
folding enthalpy [1]: -59.5 kJ/mol
Tm [2]: 33.2 °C

CGAGCGGAAACGCGGTCG ((((((....)))..)))
folding enthalpy [1]: -62.5 kJ/mol
Tm [2]: 52.8 °C

GCCTACTCGAAAGAGGGC (((..(((....))))))
folding enthalpy [1]: -111 kJ/mol
Tm [2]: 44.1 °C

GGTACCGAAAGGTTACC ((((((....))).)))
folding enthalpy [1]: -111 kJ/mol
Tm [2]: 50 °C

GATCCGATGCCGGATC ((((((....))))))
folding enthalpy [1]: -168 kJ/mol
Tm [2]: 56.1 °C

GTTCCACGAAAGTGTAAC (((.(((....))).)))
folding enthalpy [1]: -109 kJ/mol
Tm [2]: 38.4 °C

GTCAACGAAAGTTAGAC ((((((....))).)))
folding enthalpy [1]: -98.5 kJ/mol
Tm [2]: 41 °C

GTACACGAAAGTGTCTAC ((((((....)))..)))
folding enthalpy [1]: -44.4 kJ/mol
Tm [2]: 35.8 °C

GATCACCGCGTGATC ((((((...))))))
folding enthalpy [1]: -149 kJ/mol
Tm [2]: 61.9 °C

GATCTAGCTCTAGATC ((((((....))))))
folding enthalpy [1]: -139 kJ/mol
Tm [2]: 45.2 °C

GGAGGATCGAAAGATTCC (((..(((....))))))
folding enthalpy [1]: -79.8 kJ/mol
Tm [2]: 28.4 °C

GTAGTTGGAAACAACTGC (.(((((....))))).)
folding enthalpy [1]: -75.2 kJ/mol
Tm [2]: 47.6 °C

GTCTCCGAAAGGAAGGAC ((((((....)))..)))
folding enthalpy [1]: -69.2 kJ/mol
Tm [2]: 36.2 °C

GTTAAACGAAAGTTAAC (((.(((....))))))
folding enthalpy [1]: -72 kJ/mol
Tm [2]: 34.6 °C

GGCACACCGAAAGGTGCC (((..(((....))))))
folding enthalpy [1]: -59.7 kJ/mol
Tm [2]: 52.8 °C

GGATATCGAAAGATTTCC (((.(((....))).)))
folding enthalpy [1]: -129 kJ/mol
Tm [2]: 41.5 °C

GATCCTCCGCAGGATC ((((((....))))))
folding enthalpy [1]: -60.5 kJ/mol
Tm [2]: 44.6 °C

CCTAAGAAATTAGG (((((....)))))
folding enthalpy [1]: -33.8 kJ/mol
Tm [2]: 28.1 °C

GTCGTTGGAAACAACGGC (.(((((....))))).)
folding enthalpy [1]: -166 kJ/mol
Tm [2]: 55.1 °C

GATCCCTCAAGGGATC ((((((....))))))
folding enthalpy [1]: -167 kJ/mol
Tm [2]: 60.9 °C

GGATCTACGAAAGTATCC (((..(((....))))))
folding enthalpy [1]: -47.2 kJ/mol
Tm [2]: 32.9 °C

GAGTGTACGAAAGTACTC (((..(((....))))))
folding enthalpy [1]: -49.1 kJ/mol
Tm [2]: 32.8 °C

GATCTACTTGTAGATC ((((((....))))))
folding enthalpy [1]: -172 kJ/mol
Tm [2]: 56.2 °C

GATCTGGGAAACCAGGTC ((.((((....)))).))
folding enthalpy [1]: -104 kJ/mol
Tm [2]: 48.4 °C

GTCTCGGGAAACTGGGAC (((.(.(....).).)))
folding enthalpy [1]: -123 kJ/mol
Tm [2]: 37.2 °C

GGCCCGGGAAACCGGGTC (.(((((....))))).)
folding enthalpy [1]: -121 kJ/mol
Tm [2]: 67.3 °C

GCGGGCGAAAGCCTCCGC ((((((....)))..)))
folding enthalpy [1]: -108 kJ/mol
Tm [2]: 53.3 °C

GCGTTGCGAAAGCTTCGC (((..((....))..)))
folding enthalpy [1]: -59.9 kJ/mol
Tm [2]: 64 °C

GACTACGAAAGTATGGTC ((((((....)))..)))
folding enthalpy [1]: -81.5 kJ/mol
Tm [2]: 34.4 °C

GACGTCACGAAAGTGGTC (((..(((....))))))
folding enthalpy [1]: -62.7 kJ/mol
Tm [2]: 35.6 °C

GATCGTAAAACGATC ((((((...))))))
folding enthalpy [1]: -154 kJ/mol
Tm [2]: 54.4 °C
